Legend:
Caco-2 [1] = assay: Decrease in the trans-epithelial electrical resistance(TEER) in Caco-2 cell monolayers; type: functional, cell-based; details: Homo sapiens
In short: (§1)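 Caco-2 cells (passage 45–55) grown on 1.0 cm² polycarbonate filters for 20–22 days and equilibrated 1 h in HBSS (25 mM HEPES, 25 mM glucose, pH 7.4) at 37 °C; monolayers with TEER 600–800 Ω·cm² used. Compound applied apically in HBSS at various concentrations for 20 min at room temperature. TEER read by voltohmmeter, blank filter subtracted. EC50 = concentration cutting TEER 50% versus untreated; triplicate, mean ± SD.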

Caco-2 [2] = assay: Increase in the mannitol flux by 10-fold (EC10x) of the control value; type: functional, Homo sapiens
In short: (§2)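 Caco-2 monolayers on filters, TEER 600–800 Ω·cm². Enhancer at 0.01–5.0 mM in HBSS applied apically for 20 min, then washed out. Apical side then given 0.1 mM [3H]mannitol, 37 °C, sink conditions. Basolateral samples taken at 20, 40, 60 and 90 min and counted by liquid scintillation. EC10x = concentration raising mannitol permeability 10-fold over control; triplicate.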

[3] = Concentration to decrease mitochondrial dehydrogenase vs concentration to decrease TEER (IC50/EC50); type: functional
In short: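 Ratio of two values measured on Caco-2 cells (passage 45–55). IC50: cells grown 96 h, exposed 20 min to phospholipid in HBSS, MTT added for 120 min more, SDS/HCl-isobutanol stop, absorbance 590 nm. EC50: 20–22-day monolayers (TEER 600–800 Ω·cm²), 20 min apical exposure in HBSS at room temperature, 50% TEER fall vs untreated. Triplicates.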

Caco-2 [4] = assay: Critical Micelle Concentration (CMC) determined by fluorescence assay using DPH as a probe; type: functional, Homo sapiens
In short: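 Aqueous phosphocholine solutions over a concentration range received DPH (1 µL of 10 mM stock in THF per 2 mL). They were held 30 min in the dark at room temperature, then fluorescence was read (ex 365, em 460 nm). CMC was taken as the intersection of linear fits below and above the intensity inflection; mean of triplicates.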

Caco-2 [5] = assay: Concentration to increase the mannitol flux by 10-fold (EC10x) of the control value; type: functional, Homo sapiens; in short: as §2
Caco-2 [6] = assay: Concentration to decrease the transepithelial electrical resistance (TEER) in Caco-2 cell monolayers; type: functional, cell-based; details: Homo sapiens; in short: as §1

Row | EC50 (Caco-2 [1]) [µM] | Potency index [3] | EC50 (Caco-2 [6]) [µM] | SMILES | EC10x (Caco-2 [2]) [µM] | CMC (Caco-2 [4]) [µM] | EC10x (Caco-2 [5]) [µM]
1 | > 2000 |  |  | CCCCCCCCCCCCCCCCOC(CNC(=O)CCCCCCCCC)COP(=O)([O-])OCC[N+](C)(C)C (centres undefined) | >2000 |  | 
2 | > 2000 |  |  | CCCCCCCCCCCCCCCC(=O)NCC(COP(=O)([O-])OCC[N+](C)(C)C)OCCCCCCCCCC (centres undefined) | >2000 |  | 
3 | 1040 | 1.92 |  | CCCCCCCCCCCCOC(CNC(=O)CCCCCCCCC)COP(=O)([O-])OCC[N+](C)(C)C (centres undefined) | >3000 |  | 
4 |  | 1.27 | 300 | CCCCCCCCCC(=O)NCC(COP(=O)([O-])OCC[N+](C)(C)C)OCCCCCCCC (centres undefined) |  | 55.3 | 1210
5 | > 5000 |  |  | CCCCOC(CNC(=O)CCC)COP(=O)([O-])OCC[N+](C)(C)C (centres undefined) | >5000 |  | 
6 | 780 | 1.72 |  | CCCCCCCCCCCCOC(CNC(C)=O)COP(=O)([O-])OCC[N+](C)(C)C (centres undefined) | 4270 |  | 
7 | > 2000 |  |  | CCCCCCCCCCCCCCOC(CNC(=O)CCCCCCCCC)COP(=O)([O-])OCC[N+](C)(C)C (centres undefined) | >2000 |  | 
8 | > 5000 |  |  | CCCCCCCC(=O)NCC(COP(=O)([O-])OCC[N+](C)(C)C)OCCCC (centres undefined) | >5000 |  | 
9 | > 1000 |  |  | CCCCCCCCCCCCCCCC(=O)NCC(COP(=O)([O-])OCC[N+](C)(C)C)OCCCCCCCCCCCC (centres undefined) | >1000 |  | 
10 | > 500 |  |  | CCCCCCCCCCCCCCCCOC(CNC(=O)CCCCCCCCCCC)COP(=O)([O-])OCC[N+](C)(C)C (centres undefined) | >500 |  | 
11 | 420 | 2.38 |  | CCCCCCCCCC(=O)NCC(COP(=O)([O-])OCC[N+](C)(C)C)OCCCCCC (centres undefined) | 730 |  | 
12 | 3190 | 1.24 |  | CCCCCCCCCC(=O)NCC(COP(=O)([O-])OCC[N+](C)(C)C)OCCCC (centres undefined) | >5000 | 1170 | 
13 | > 5000 |  |  | CCCCCCCCCCCCCCCCCC(=O)NCC(COP(=O)([O-])OCC[N+](C)(C)C)OCCCCCCCC (centres undefined) | >5000 |  | 
14 | 70 | 1.43 |  | CCCCCCCCCCCCCCCCOC(CNC(C)=O)COP(=O)([O-])OCC[N+](C)(C)C (centres undefined) | 350 |  | 
15 | 520 | 0.6 |  | CCCCCCCCCCCCCCCC(=O)NCC(COP(=O)([O-])OCC[N+](C)(C)C)OCCCCCC (centres undefined) | 1610 |  | 
16 | 300 | 0.93 |  | CCCCCCCCCCCCCCCCOC(CNC(=O)CCCCC)COP(=O)([O-])OCC[N+](C)(C)C (centres undefined) | 1350 |  | 
17 | 190 | 0.84 |  | CCCCCCCCCCCC(=O)NCC(COP(=O)([O-])OCC[N+](C)(C)C)OCCCCCC (centres undefined) | 1010 |  | 
18 | 90 | 1.11 |  | CCCCCCCCCCCCCCCC(=O)NCC(COP(=O)([O-])OCC[N+](C)(C)C)OCCCC (centres undefined) | 480 |  | 
19 | 80 | 2 |  | CCCCCCCCCCCCCC(=O)NCC(COP(=O)([O-])OCC[N+](C)(C)C)OCC (centres undefined) | 890 | 148 | 
20 | > 5000 |  |  | CCCCCCCCCCCCCCCC(=O)NCC(COP(=O)([O-])OCC[N+](C)(C)C)OCCCCCCCC (centres undefined) | >5000 |  | 
21 | 90 | 1.11 |  | CCCCCCCCCCCCCCCCCCOC(CNC(C)=O)COP(=O)([O-])OCC[N+](C)(C)C (centres undefined) | 340 |  | 
22 | > 5000 |  |  | CCCCCCCC(=O)NCC(COP(=O)([O-])OCC[N+](C)(C)C)OCCCCCC (centres undefined) | >5000 |  | 

Reference: ChEMBL document CHEMBL1135487, “Structure-activity relationship for enhancement of paracellular permeability across Caco-2 cell monolayers by 3-alkylamido-2-alkoxypropylphosphocholines” (J Med Chem, 2002)
